# The list shows a part of the results. Activity calls are given as the source filed them. Unless noted, no rule for the calls is given here.
# Assays:
# [1] = inhibition of Brca1/Bard1 split-luciferase complementation, confirmation, counter-screen for Mdm2/MdmX interaction inhibitor project, luminescence, single concentration (AID 504668); conditions: Brca1/Bard1 bimolecular luciferase complementation counterscreen, at 8 µM, stronger effect = higher value
# PEG-3 [2] = target: PEG-3 (UniProt Q6IN02); test: Peg3 promoter luciferase inhibitors, potency, dose response, cell-based, HeLa, CREF/GAPDH counter-screen panel (AID 624167); conditions: CREF/GAPDH counter-screens; HeLa PEG-Prom luciferase reporter, overnight, run 1, dose range 1, at 100 µM (top of the series) unless noted
# PEG-3 [3] = target: PEG-3 (UniProt Q6IN02); test: as above; conditions: CREF/GAPDH counter-screens; HeLa PEG-Prom luciferase reporter, overnight, run 2, dose range 1, at 100 µM (top of the series) unless noted
# Rat fibroblasts (CREF) [4] = test: as above; conditions: CREF/GAPDH counter-screens; run 1, dose range 1, at 100 µM (top of the series)
# Rat fibroblasts (CREF) [5] = test: as above; conditions: CREF/GAPDH counter-screens; run 2, dose range 1, at 100 µM (top of the series)
# [6] = inhibitors of PAF-induced NF-kB signaling, retest, confirmation, cell-based, GFP fluorescence, single concentration (AID 602472; in the data active = inhibition above about 40%;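 also: stimulus PAF is a Pseudomonas aeruginosa filtrate and not platelet activating factor; plate controls were DMSO wells with stimulus for no effect and unstimulated DMSO wells for full effect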); conditions: KKLEB CF airway cells, overnight, at 5 µM, stronger effect = higher value
# Outline: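 Test system: KKLEB NFkB-GFP reporter cells | Buffer or medium: Medium with 2% FBS for cells, serum-free medium for stimulus | Probe or stimulus: Pseudomonas aeruginosa filtrate (PAF) as NFkB-activating stimulus | Doses: 5 µM single dose | Incubation: 2 h pretreatment, overnight stimulation | Measured by: GFP fluorescence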
# [7] = inhibitors of PAF-induced NFkB signaling in CF airway cells, dose response, cell-based, uHTS hits, panel, cytotoxicity readout (AID 624344); conditions: CF bronchial epithelial cells, PAF-induced NFkB reporter inhibition, with PAF, run 1; at 79 µM (top of the series) unless noted
# [8] = as above; conditions: CF bronchial epithelial cells, PAF-induced NFkB reporter inhibition, with PAF, run 2; at 79 µM (top of the series) unless noted
# [9] = Peg3 promoter reporter inhibitors, retest, confirmation, cell-based, HeLa, luciferase reporter, single concentration (AID 602417;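 active = at 20 µM dose, 40% or more inhibition averaged across four replicates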); conditions: HeLa PEG-Prom luciferase reporter, luminescence, overnight; at 20 µM; stronger effect = higher value
# Chain of PEG-3 (Q6IN02 whole entry, looked up): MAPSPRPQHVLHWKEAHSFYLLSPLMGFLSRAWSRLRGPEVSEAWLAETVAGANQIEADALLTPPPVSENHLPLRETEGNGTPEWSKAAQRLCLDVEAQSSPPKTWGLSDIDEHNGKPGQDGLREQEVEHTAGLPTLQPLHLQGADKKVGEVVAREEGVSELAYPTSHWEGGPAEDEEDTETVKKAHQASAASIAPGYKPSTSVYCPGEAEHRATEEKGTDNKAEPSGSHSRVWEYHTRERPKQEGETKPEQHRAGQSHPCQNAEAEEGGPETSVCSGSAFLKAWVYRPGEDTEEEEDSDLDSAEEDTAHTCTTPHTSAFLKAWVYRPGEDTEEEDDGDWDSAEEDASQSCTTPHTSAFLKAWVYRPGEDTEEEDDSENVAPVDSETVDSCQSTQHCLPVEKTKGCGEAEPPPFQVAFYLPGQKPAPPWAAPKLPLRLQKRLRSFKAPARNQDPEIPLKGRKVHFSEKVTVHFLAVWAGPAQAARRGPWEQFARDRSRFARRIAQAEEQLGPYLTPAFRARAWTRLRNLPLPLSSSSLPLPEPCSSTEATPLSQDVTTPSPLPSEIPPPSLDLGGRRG
compound,measurement,setting,value
O=C(/C=C/Nc1ccccc1Br)c1ccccn1,inhibition,[1],24% (active)
same,inhibition,PEG-3 [2],96.6%
same,inhibition,PEG-3 [3],99.5%
same,inhibition,Rat fibroblasts (CREF) [4],97.6%
same,inhibition,Rat fibroblasts (CREF) [5],98.9%
Brc1ccc2ncnc(NCc3cccnc3)c2c1,inhibition,[1],26.8% (active)
same,inhibition,[6],69.2% (active)
same,inhibition,[7],105%
same,inhibition,[8],94.9%
COc1cc(/C=C/C(=O)N2CCC=CC2=O)cc(OC)c1OC,inhibition,[1],26.8% (active)
same,inhibition,PEG-3 [2],99.1%
same,inhibition,PEG-3 [3],96.1%
O=C(CNc1ccccc1)N/N=C/c1c(O)ccc2ccccc12,inhibition,[1],26.6% (active)
same,inhibition,PEG-3 [2],44.6%
same,inhibition,PEG-3 [3],64.1%
same,inhibition,Rat fibroblasts (CREF) [4],73.1%
same,inhibition,Rat fibroblasts (CREF) [5],49.7%
COc1ccc(-c2cn[nH]c2-c2ccc(OC)cc2)cc1,inhibition,[1],35.1% (active)
same,inhibition,[6],69.3% (active)
same,inhibition,[7],104%
same,inhibition,[8],104%
Nc1nonc1-n1nnc(C(=O)N/N=C/c2cc(Br)ccc2O)c1CNc1ccccc1,inhibition,[1],30.5% (active)
same,inhibition,PEG-3 [2],89.3%
same,inhibition,PEG-3 [3],81.9%
same,inhibition,Rat fibroblasts (CREF) [4],54.5%
same,inhibition,Rat fibroblasts (CREF) [5],59.3%
Cc1cc(C)c2nc(NNC(=O)c3ccc(S(=O)(=O)N4CC(C)CC(C)C4)cc3)sc2c1 (configuration not stated),inhibition,[1],23.2% (active)
same,inhibition,PEG-3 [2],99.5%
same,inhibition,PEG-3 [3],101%
same,inhibition,Rat fibroblasts (CREF) [4],92.9%
same,inhibition,Rat fibroblasts (CREF) [5],95.6%
CCN(CC)c1ccc2nc3ccc(N)cc3[n+](-c3ccccc3)c2c1,inhibition,[1],23.6% (active)
same,inhibition,PEG-3 [2],101%
same,inhibition,PEG-3 [3],102%
COc1cc(/C=C/c2ccc3cccc(O)c3n2)c(Br)cc1O,inhibition,[1],29.2% (active)
same,inhibition,PEG-3 [2],99.5%
same,inhibition,PEG-3 [3],96.1%
COc1ccc(C(NC(C)=O)c2ccc3cccnc3c2O)c(OC)c1 (configuration not stated),inhibition,[1],31.2% (active)
same,inhibition,PEG-3 [2],64.7%
same,inhibition,PEG-3 [3],59.9%
same,inhibition,Rat fibroblasts (CREF) [4],-4.86%
same,inhibition,Rat fibroblasts (CREF) [5],50.2%
CNC[C@H](CC1CCCCC1)NC[C@H](NCCC1CCCC1)[C@H](C)O,inhibition,[1],30.2% (active)
same,inhibition,[9],97.4% (active)
same,inhibition,PEG-3 [2],102%
same,inhibition,PEG-3 [3],99.9%
COc1ccc(C(O)(CC(C)C)C(CN2CCOCC2)c2ccccc2)cc1 (configuration not stated),inhibition,[1],30.5% (active)
same,inhibition,PEG-3 [2],100%
same,inhibition,PEG-3 [3],100%
Cc1cc(C(=O)COC(=O)C2=COCCO2)c(C)n1-c1ccccc1,inhibition,[1],31.6% (active)
same,inhibition,PEG-3 [2],101%
same,inhibition,PEG-3 [3],101%
CCOc1ccc(C(=O)O/N=C(\N)c2ccccn2)cc1,inhibition,[1],33% (active)
same,inhibition,PEG-3 [2],98%
same,inhibition,PEG-3 [3],98.8%
same,inhibition,Rat fibroblasts (CREF) [4],97.8%
same,inhibition,Rat fibroblasts (CREF) [5],98.6%
O=C1c2ccccc2S(=O)(=O)N1Cc1nc2ccccc2s1,inhibition,[1],32.9% (active)
same,inhibition,PEG-3 [2],101%
same,inhibition,PEG-3 [3],83.4%
Cc1nnc(NC(=O)Nc2ccc(Cl)c(Cl)c2)s1,inhibition,[1],33.4% (active)
same,inhibition,[6],68% (active)
same,inhibition,[7],91.7%
same,inhibition,[8],87.1%
CCN1C(=O)C(=Cc2cccc(OC)c2Oc2ccc([N+](=O)[O-])cc2[N+](=O)[O-])SC1=S,inhibition,[1],27.9% (active)
same,inhibition,PEG-3 [2],21.1%
same,inhibition,PEG-3 [3],46.1%
O=C(/C=C/c1ccccc1)NC(NC(=S)Nc1cccc(Cl)c1)C(Cl)(Cl)Cl (configuration not stated),inhibition,[1],25.6% (active)
same,inhibition,PEG-3 [2],98.2%
same,inhibition,PEG-3 [3],99.4%
C/C(=N\NC(=O)c1c(C)nc2ccccn12)c1ccc(O)cc1O,inhibition,[1],33.7% (active)
same,inhibition,PEG-3 [2],66.9%
same,inhibition,PEG-3 [3],48.1%
same,inhibition,Rat fibroblasts (CREF) [4],49.2%
same,inhibition,Rat fibroblasts (CREF) [5],56.5%
Cc1ccc2oc(/N=C(\N)NC(=O)C(C)(C)C)nc2c1,inhibition,[1],31.8% (active)
same,inhibition,PEG-3 [2],98%
same,inhibition,PEG-3 [3],94.5%
same,inhibition,Rat fibroblasts (CREF) [4],82.5%
same,inhibition,Rat fibroblasts (CREF) [5],79.9%
CC(C)c1ccc(-c2nc3ccccc3s2)cc1,inhibition,[1],35.8% (active)
same,inhibition,PEG-3 [2],99.1%
same,inhibition,PEG-3 [3],99.1%
Cc1ccc2occ(/C=N/NC(=O)c3ccccc3C)c(=O)c2c1,inhibition,[1],34.4% (active)
same,inhibition,[6],94.8% (active)
same,inhibition,[7],102%
same,inhibition,[8],110%
Cc1cc(C=C2C(=O)c3ccccc3C2=O)c(C)n1-c1ccccc1,inhibition,[1],34.3% (active)
same,inhibition,PEG-3 [2],62.9%
same,inhibition,PEG-3 [3],80.6%
COc1ccc(-c2oc3ncnc(NCCCN(C)C)c3c2-c2ccc(OC)cc2)cc1,inhibition,[1],28.6% (active)
CCN1CCN(C(c2ccc(C(F)(F)F)cc2)c2ccc3cccnc3c2O)CC1 (configuration not stated),inhibition,[1],31.2% (active)
same,inhibition,PEG-3 [2],101%
same,inhibition,PEG-3 [3],99.4%
CC(=O)/C(C#N)=C1\NC(=O)C(Cc2ccc(C)c(Cl)c2)S1 (configuration not stated),inhibition,[1],31.8% (active)
C=CCNC(=S)N/N=C(\C)c1ccccn1,inhibition,[1],31.6% (active)
O=C(O)c1cccc(COc2ccc3c(c2)CCC3)c1,inhibition,[1],24.1% (active)
same,inhibition,PEG-3 [2],98.5%
same,inhibition,PEG-3 [3],99.1%
same,inhibition,Rat fibroblasts (CREF) [4],91.1%
same,inhibition,Rat fibroblasts (CREF) [5],89.3%
COc1ccc(C(NC(=O)C(C)C)c2ccc3cccnc3c2O)cc1 (configuration not stated),inhibition,[1],28.9% (active)
same,inhibition,PEG-3 [2],67.9%
same,inhibition,PEG-3 [3],60.6%
same,inhibition,Rat fibroblasts (CREF) [4],75.6%
same,inhibition,Rat fibroblasts (CREF) [5],61.5%
O=C1/C(=C\c2cccc(O)c2O)SC(=S)N1Cc1ccccc1,inhibition,[1],34.2% (active)
same,inhibition,PEG-3 [2],99.6%
same,inhibition,PEG-3 [3],101%
C=C(C)Cn1c(SCC(=O)N/N=C/c2c(O)ccc3ccccc23)nc2ccccc2c1=O,inhibition,[1],31.4% (active)
same,inhibition,PEG-3 [2],54.6%
same,inhibition,PEG-3 [3],7.84%
Cc1ccc(C(=O)O/N=C(\N)c2ccccn2)cc1,inhibition,[1],34% (active)
same,inhibition,PEG-3 [2],102%
same,inhibition,PEG-3 [3],100%
same,inhibition,Rat fibroblasts (CREF) [4],100%
same,inhibition,Rat fibroblasts (CREF) [5],101%
COc1ccc(C(=O)O/N=C(\N)c2ccccn2)cc1,inhibition,[1],24.2% (active)
same,inhibition,PEG-3 [2],99.1%
same,inhibition,PEG-3 [3],101%
same,inhibition,Rat fibroblasts (CREF) [4],98.2%
same,inhibition,Rat fibroblasts (CREF) [5],99.2%

# From PubChem BioAssay
